Assay results collected from several papers.
Protocols differ between the studies behind these lines.
Target: Serine/threonine-protein kinase ULK3 (ULK3, Homo sapiens, UniProt Q6PHR2)
One construct used (Q6PHR2 1-472): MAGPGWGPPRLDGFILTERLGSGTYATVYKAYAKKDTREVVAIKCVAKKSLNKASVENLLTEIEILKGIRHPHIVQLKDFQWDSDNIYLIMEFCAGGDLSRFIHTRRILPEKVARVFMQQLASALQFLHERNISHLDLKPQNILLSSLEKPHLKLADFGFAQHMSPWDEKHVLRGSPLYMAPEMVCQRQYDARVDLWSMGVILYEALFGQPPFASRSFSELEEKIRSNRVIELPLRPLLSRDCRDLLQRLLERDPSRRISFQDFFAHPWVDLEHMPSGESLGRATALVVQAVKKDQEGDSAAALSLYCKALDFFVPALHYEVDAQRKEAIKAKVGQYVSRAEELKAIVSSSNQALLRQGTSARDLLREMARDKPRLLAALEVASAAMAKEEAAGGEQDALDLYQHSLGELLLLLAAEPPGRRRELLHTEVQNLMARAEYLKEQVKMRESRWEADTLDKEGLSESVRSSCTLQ

CCCCC(=O)Nc1ccc(-c2ccc3ncn(CCC)c(=O)c3c2)cn1
remaining binding (binding; competition with immobilised ligand; 0.5 µM): 99%

C=CC(=O)N1CCC[C@@H](n2nc(-c3ccc(Oc4ccccc4)cc3)c3c(N)ncnc32)C1
inhibition (enzyme activity; inhibitor; 1 µM): 29%

Cc1ccc(NC(=O)c2ccnc(C(F)(F)F)c2)cc1-c1cc(OCCO)nc(N2CCOCC2)c1
remaining binding (binding; competition with immobilised ligand; 1 µM): 85%

C=CC(=O)N1CCC([C@@H]2CCNc3c(C(N)=O)c(-c4ccc(Oc5ccccc5)cc4)nn32)CC1
inhibition (enzyme activity; inhibitor; 1 µM): 11%

CN1CCN(C(=O)c2ccc(NC(=O)Nc3ccc(N(C)c4ccnc(Nc5ccc(CS(C)(=O)=O)cc5)n4)cc3)cc2)CC1
remaining binding (binding; competition with immobilised ligand; 1 µM): 7.6%

C1=C/COCc2cc(ccc2OCCN2CCCC2)Nc2nccc(n2)-c2cccc(c2)COC/1
remaining signal (cell-free assay; 0.1 µM): 57%

C#Cc1cc(-c2cc(Nc3nc(N[C@@H](C)c4ccc(F)cn4)ncc3Cl)n[nH]2)ccc1C=O
inhibition (enzyme activity; inhibitor; 0.2 µM): 57.5%

COc1ccc2oc(-c3ccc4nc(N)oc4c3)c/c(=N\c3ccccc3NC(=O)CCN)c2c1
remaining binding (binding; 1 µM): 96%
